Bounds are passed on as bounds.

Assay [1] has as its target GHB high-affinity binding site (Rattus norvegicus). Briefly: Displacement of [3H]NCS-382 from GHB high-affinity binding site in rat brain homogenate.
Assay [2] can be described thus: Displacement of [3H]GABA from GABAB receptor in rat brain synaptic membranes. The format is cell membranes, Membrane. An outline of the steps:
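Adult male Sprague-Dawley rat cortex and central hemisphere synaptic membranes, thawed and washed four times by homogenization in 50 mM Tris-HCl pH 7.4 and 48000g spins at 4 °C. 200 µg protein was incubated with 5 nM [3H]GABA, 40 µM isoguvacine to saturate GABAA sites, and 0.1 mM displacer in Tris-HCl with 2.5 mM CaCl2, pH 7.4, for 45 min at 25 °C. Nonspecific binding was set with 0.1 mM baclofen. Bound counts were read by filtration and scintillation.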
(Displacement assays read how much labelled ligand stays bound in the presence of the test substance.)

A short description of assay [3]: Displacement of [3H]muscimol from GABAA receptor in rat brain synaptic membranes. The format is cell membranes, Membrane. An outline of the steps:
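Washed synaptic membranes from adult male Sprague-Dawley rat cortex and central hemispheres in 50 mM Tris-HCl pH 7.4. 100 µg protein was incubated with 5 nM [3H]muscimol and 0.1 mM displacer at 0 °C for 60 min. Nonspecific binding was set with 1 mM GABA. Bound counts were read by filtration and scintillation. Triplicates, at least two independent experiments.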

What is called Ki is a dissociation constant, usually derived from enzyme kinetics or from competition with a known ligand. Low values mean a stronger hold on the target, high ones a looser hold on the target. In general, pKi refers to the Ki on a negative log10 scale, so that one unit is a factor of ten. A high value points to a low Ki. In assay [1], `O=C([O-])CCC(O)c1ccc(OCc2ccc(Br)cc2)cc1.[Li+]` (racemic) yielded a Ki of 34 nM and a negative logarithm of the Ki (pKi) of 7.48.

One may read the IC50 as the concentration that inhibits the measured activity by half. In assay [1], `O=C([O-])CCC(O)c1ccc(CCc2ccccc2)cc1.[Li+]` (racemic) showed a Ki of 75 nM and a pKi of 7.13. For the same compound, the IC50 in assay [2] is over 100000 nM. In assay [3], this compound yielded an IC50 of over 100000 nM.

Regarding `O=C([O-])CCC(O)c1ccc(/C=C/c2ccccc2Cl)cc1.[Li+]` (stereo unspecified), in assay [1], the inhibition constant (Ki) is 54 nM and the pKi turned out to be 7.28.

In assay [1], `O=C([O-])CCC(O)c1ccc(OCc2ccc(F)cc2)cc1.[Li+]` (racemic) showed an inhibition constant (Ki) of 93 nM and a pKi of 7.03.

In assay [1], `O=C([O-])CCC(O)c1ccc(OCc2cccc(F)c2)cc1.[Li+]` (racemic) yielded an inhibition constant (Ki) of 63 nM and a pKi of 7.22.

In assay [1], `O=C([O-])CCC(O)c1ccc(OCc2ccccc2F)cc1.[Li+]` (racemic) came in with an inhibition constant Ki of 41 nM and a pKi of 7.39.

In assay [1], `O=C(O)CCC(=O)c1ccc(Br)cc1` had a Ki of 17000 nM and a pKi of 4.61.

`O=C([O-])CCC(O)c1ccc(-c2ccccc2)cc1.[Li+]` (racemic): in assay [1], the inhibitory constant (Ki) was found to be 440 nM and the pKi is recorded as 6.36.

For `O=C(O)CCC(O)c1ccc(OCc2cccc(Br)c2)cc1` (racemic), in assay [1], the inhibition constant (Ki) was found to be 51 nM and the pKi was found to be 7.32.

In assay [1], `O=C([O-])CC[C@@H](O)c1ccc(OCc2ccccc2I)cc1.[Li+]` (racemic) registered a Ki of 22 nM and a negative-log Ki (pKi) of 7.68.

Regarding `O=C([O-])CCC(O)c1ccc(OCc2ccccc2Br)cc1.[Li+]` (racemic), in assay [1], the inhibition constant (Ki) came to 53 nM and the negative-log Ki (pKi) came out at 7.28.

In assay [1], `O=C([O-])CCC(O)c1ccc(OCc2ccccc2)cc1.[Li+]` (racemic) showed an inhibition constant Ki of 110 nM and a negative-log Ki (pKi) of 6.96. For the same compound, in assay [2], the IC50 was over 100000 nM. In assay [3], this compound had an IC50 of over 100000 nM.

In assay [1], `O=C(O)CCC(=O)c1ccc(CCc2ccccc2)cc1` yielded a Ki of 8800 nM and a pKi of 5.07.

For the compound `O=C([O-])CCC(O)c1ccc(Cc2ccccc2)cc1.[Li+]` (racemic), in assay [1], the Ki turned out to be 120 nM and the pKi came out at 6.94.

In assay [1], `O=C([O-])CCC(O)c1ccc(/C=C/c2ccccn2)cc1.[Li+]` (stereo unspecified) gave a Ki of 230 nM and a negative logarithm of the Ki (pKi) of 6.67.

As for `O=C([O-])CCC(O)c1ccc(OCc2ccc(I)cc2)cc1.[Li+]` (racemic), in assay [1], the affinity, expressed as Ki, was 62 nM and the pKi worked out at 7.21.

In assay [1], `O=C(O)CCCc1ccc(CCc2ccccc2)cc1` yielded a Ki of 1200 nM and a pKi of 6.01.

`O=C([O-])CCC(O)c1ccc(/C=C/c2cccc(Cl)c2)cc1.[Li+]` (stereo unspecified): in assay [1], the inhibitory constant (Ki) turned out to be 79 nM and the pKi was 7.11.

In assay [1], `O=C([O-])CCC(O)c1ccc(/C=C/c2ccccc2)cc1.[Li+]` (stereo unspecified) had an inhibition constant (Ki) of 160 nM and a negative-log Ki (pKi) of 6.79. For the same compound, the IC50 in assay [2] is over 100000 nM. The compound further returned a half-inhibitory concentration (IC50) in assay [3] of over 100000 nM.

In assay [1], `COc1ccc(/C=C/c2ccc(C(O)CCC(=O)[O-])cc2)cc1.[Li+]` (stereo unspecified) displayed an inhibitory constant (Ki) of 180 nM and a pKi of 6.75.

For the compound `O=C([O-])CCC(O)c1ccc(OCc2ccco2)cc1.[Li+]` (racemic), in assay [1], affinity was put at a Ki of 200 nM and the negative logarithm of the Ki (pKi) was 6.72.

In assay [1], `Cc1ncsc1/C=C/c1ccc(C(O)CCC(=O)[O-])cc1.[Li+]` (stereo unspecified) registered a Ki of 250 nM and a pKi of 6.62.

`O=C([O-])CCC(O)c1ccc(/C=C/c2ccncc2)cc1.[Li+]` (stereo unspecified): in assay [1], the affinity corresponds to a Ki of 340 nM and the negative logarithm of the Ki (pKi) was found to be 6.49.

As for `O=C([O-])CCC(O)c1ccc(Br)cc1.[Li+]` (racemic), in assay [1], the Ki is 1100 nM and the pKi was 5.96.

For the compound `O=C([O-])CC[C@H](O)c1ccc(OCc2ccccc2I)cc1.[Li+]`, in assay [1], the Ki was found to be 220 nM and the negative-log Ki (pKi) turned out to be 6.66.

In turn, `O=C([O-])CCC(O)c1ccc(OCc2ccccc2I)cc1.[Li+]` (racemic) returned a Ki in assay [1] of 60 nM. In addition, the negative logarithm of the Ki (pKi) in assay [1] worked out at 7.22. Moreover, the concentration for half-maximal inhibition (IC50) in assay [2] and in assay [3] was over 100000 nM in each case.

As to `O=C([O-])CCC(O)c1ccc(OCc2cccc(I)c2)cc1.[Li+]` (racemic), in assay [1], the Ki came to 75 nM and the pKi is 7.12.

Consider `O=C(O)CCC(=O)c1ccc(Cc2ccccc2)cc1`, for which, in assay [1], the inhibition constant Ki amounted to 15000 nM and the negative-log Ki (pKi) came to 4.83.

Turning to `O=C([O-])CCC(O)c1ccc(OCc2cccs2)cc1.[Li+]` (racemic), in assay [1], the inhibition constant (Ki) is 96 nM and the pKi was 7.03.

The values are drawn from ChEMBL document CHEMBL1151760, “Novel high-affinity and selective biaromatic 4-substituted gamma-hydroxybutyric acid (GHB) analogues as GHB ligands: design, synthesis, and binding studies” (J Med Chem, 2008).
